pEC50: −log10 of the molar value. Values belong to the molecule of their own block, whether it stands above or below them. The source made the active and inactive calls. The rule behind the calls is not given here.
Key:
Bile acid receptor = molecular target: T1, Bile acid receptor (Homo sapiens, UniProt Q96RI1); assay: Agonist activity at human FXR expressed in human Huh-7 cells co-transfected with FXRE-Luc reporter plasmid assessed as receptor transactivation incubated for 16 hrs by luciferase reporter gene assay; type: cell-based
T1 sequence (Q96RI1 whole entry): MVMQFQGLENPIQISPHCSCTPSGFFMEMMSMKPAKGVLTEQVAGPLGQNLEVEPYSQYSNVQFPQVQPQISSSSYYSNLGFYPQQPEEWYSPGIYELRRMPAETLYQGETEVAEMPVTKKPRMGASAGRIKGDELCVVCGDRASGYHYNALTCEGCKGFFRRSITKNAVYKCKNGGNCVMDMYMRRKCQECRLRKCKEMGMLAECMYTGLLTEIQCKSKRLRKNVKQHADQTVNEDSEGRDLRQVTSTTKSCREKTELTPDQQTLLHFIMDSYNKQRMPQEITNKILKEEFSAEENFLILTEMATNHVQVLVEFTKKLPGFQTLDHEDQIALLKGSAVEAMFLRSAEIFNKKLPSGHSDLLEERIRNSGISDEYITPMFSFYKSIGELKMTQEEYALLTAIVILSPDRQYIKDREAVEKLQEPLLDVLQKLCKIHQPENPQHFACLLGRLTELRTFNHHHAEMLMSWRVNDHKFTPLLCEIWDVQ

[1] = Drug uptake in ICR mouse liver at 15 mg/kg, po measured after 8 hrs by LC-MS/MS analysis; type: ADME, organism-based; settings: read-out: Drug uptake
Outline: (§1)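 Overnight-fasted male ICR mice (n = 3 per time point) received single oral 15 mg/kg and were refed 2 h later. Blood and liver were taken at 1.5, 4 and 8 h. Serum (10 µL) was precipitated with 100 µL methanol/acetonitrile (1:1). Liver was homogenized in ten times its weight of the same solvent. Supernatants were diluted 1:1 in ACN/H₂O and analyzed by LC-MS/MS. The ratio is liver conc (ng/g) over plasma conc (ng/mL).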

[2] = Plasma concentration in ICR mouse at 15 mg/kg, po measured after 8 hrs by LC-MS/MS analysis; type: ADME, organism-based; outline: as §1
[3] = molecular target: T2, Bile acid receptor (Mus musculus) (UniProt Q60641); assay: In vivo agonist activity at FXR in C57BL/6J mouse assessed as downregulation of CYP8B1 mRNA expression in liver at 10 mg/kg, po measured after 6 hrs by qRT-PCR analysis; type: functional, organism-based
T2 sequence (whole entry): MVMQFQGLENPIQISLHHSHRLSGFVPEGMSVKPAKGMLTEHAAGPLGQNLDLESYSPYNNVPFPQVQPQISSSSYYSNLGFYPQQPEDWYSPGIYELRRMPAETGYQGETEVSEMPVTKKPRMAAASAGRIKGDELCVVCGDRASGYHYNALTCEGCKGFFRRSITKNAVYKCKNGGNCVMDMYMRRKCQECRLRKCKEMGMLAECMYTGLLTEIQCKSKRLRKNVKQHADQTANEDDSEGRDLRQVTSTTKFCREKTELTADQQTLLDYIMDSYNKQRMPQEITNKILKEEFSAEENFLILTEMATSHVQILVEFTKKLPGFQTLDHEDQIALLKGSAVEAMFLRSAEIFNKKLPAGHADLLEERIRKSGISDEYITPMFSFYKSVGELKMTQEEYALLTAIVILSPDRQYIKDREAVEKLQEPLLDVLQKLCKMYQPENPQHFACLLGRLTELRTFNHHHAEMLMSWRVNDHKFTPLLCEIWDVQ
Outline: (§2)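 Male C57BL/6J mice (7–8 weeks) were fasted 3 h, then dosed orally once in 0.25% CMC-Na (wt/vol) vehicle. Sacrificed 6 h post-dose; liver snap-frozen at -80 °C. TRIzol RNA extraction and qRT-PCR with GAPDH normalization (ΔΔCt). Results are fold over vehicle group (mean ± S.E.M, n = 6).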

[4] = molecular target: T3, TGR5 (G-protein coupled bile acid receptor 1) (Homo sapiens, UniProt Q8TDU6); assay: Agonist activity at human TGR5 expressed in HEK293 cells co-transfected with CRE-Luc reporter plasmid assessed as receptor transactivation incubated for 5.5 hrs by luciferase reporter gene assay relative to OCA; type: cell-based; settings: read-out: Efficacy
T3 sequence (Q8TDU6 whole entry): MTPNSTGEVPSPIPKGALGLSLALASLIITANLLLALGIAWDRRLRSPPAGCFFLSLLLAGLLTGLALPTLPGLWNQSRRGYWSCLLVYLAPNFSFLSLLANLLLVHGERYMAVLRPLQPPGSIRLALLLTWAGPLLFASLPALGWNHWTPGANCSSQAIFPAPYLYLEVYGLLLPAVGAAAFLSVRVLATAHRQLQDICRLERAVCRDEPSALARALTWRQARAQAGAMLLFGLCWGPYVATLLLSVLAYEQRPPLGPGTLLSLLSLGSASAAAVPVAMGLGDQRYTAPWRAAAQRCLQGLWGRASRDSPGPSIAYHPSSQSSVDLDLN

[5] = Plasma concentration in ICR mouse at 15 mg/kg, po measured after 1.5 hrs by LC-MS/MS analysis; type: ADME, organism-based; outline: as §1
[6] = Drug uptake in ICR mouse liver at 15 mg/kg, po measured after 1.5 hrs by LC-MS/MS analysis; type: ADME, organism-based; settings: read-out: Drug uptake; outline: as §1
[7] = molecular target: T4, G-protein coupled bile acid receptor 1 (Homo sapiens, UniProt Q8TDU6); assay: Agonist activity at human TGR5 expressed in HEK293 cells co-transfected with CRE-Luc reporter plasmid assessed as receptor transactivation incubated for 5.5 hrs by luciferase reporter gene assay; type: cell-based
T4 sequence (Q8TDU6 whole entry): T3 sequence (Q8TDU6 whole entry)

[8] = molecular target: T2, Bile acid receptor (Mus musculus); assay: Agonist activity at FXR in C57BL/6J mouse hepatocytes assessed as upregulation of SHP mRNA expression incubated for 24 hrs by qRT-PCR analysis; type: cell-based; settings: Hepatocyte, filed as agonist, dose 0.4-10 µM
Outline: (§3)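 Hepatocytes isolated from overnight-fasted male C57BL/6J mice (8–12 weeks), allowed 4 h to adhere, then given vehicle (0.5% DMSO) or compound at 0.4, 2 and 10 μM for 24 h. TRIzol RNA extraction, then qRT-PCR with GAPDH normalization by ΔΔCt. Values are expressed as fold over vehicle (mean ± S.E.M, n = 3).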

[9] = Drug uptake in ICR mouse liver at 15 mg/kg, po measured after 4 hrs by LC-MS/MS analysis; type: ADME, organism-based; settings: read-out: Drug uptake; outline: as §1
[10] = Plasma concentration in ICR mouse at 15 mg/kg, po measured after 4 hrs by LC-MS/MS analysis; type: ADME, organism-based; outline: as §1
[11] = molecular target: T2, Bile acid receptor (Mus musculus); assay: In vivo agonist activity at FXR in C57BL/6J mouse assessed as downregulation of CYP7A1 mRNA expression in liver at 10 mg/kg, po measured after 6 hrs by qRT-PCR analysis; type: functional, organism-based; outline: as §2
[12] = molecular target: T2, Bile acid receptor (Mus musculus); assay: Agonist activity at FXR in C57BL/6J mouse hepatocytes assessed as upregulation of BSEP mRNA expression at 0.4 to 10 uM incubated for 24 hrs by qRT-PCR analysis; type: cell-based; settings: Hepatocyte, filed as agonist, dose 0.4-10 µM; outline: as §3

Compound: C/C(=N\OCc1cc(C(=O)O)ccc1C#N)c1ccc(OCc2c(-c3ccccc3OC(F)(F)F)noc2C2CC2)cc1Cl
concentration at 8 h [1]: 941 ng/g
concentration at 8 h [2]: 8.4 ng/mL
Activity [3]: Active
Emax at 5.5 h [4]: 0.6%
concentration at 1.5 h [5]: 56.7 ng/mL
concentration at 1.5 h [6]: 4340 ng/g
pEC50 [7]: < 4.00
Activity [8]: Dose-Dependent Effect
concentration at 4 h [9]: 3580 ng/g
concentration at 4 h [10]: 45.2 ng/mL
Activity [11]: Active
Activity [12]: Active

Compound: C/C(=N\OCc1cncc(C(=O)O)c1)c1ccc(OCc2c(-c3ccccc3OC(F)(F)F)noc2C2CC2)c(F)c1
pEC50 (Bile acid receptor): 6.14

Compound: C/C(=N\OCc1cccc(C(=O)O)c1)c1ccc(OCc2c(-c3c(Cl)cccc3Cl)noc2C2CC2)cn1
pEC50 (Bile acid receptor): 6.63

Compound: C/C(=N\OCc1cc(C(=O)O)ccc1C#N)c1ccc(OCc2c(-c3ccccc3OC(F)(F)F)noc2C2CC2)c(F)c1
pEC50 (Bile acid receptor): 6.46

Compound: C/C(=N\OCc1cccc(C(=O)O)c1)c1ccc(OCc2c(-c3c(Cl)cccc3Cl)noc2C2CC2)c(Cl)c1
pEC50 (Bile acid receptor): 6.59

The next lines start with the values.

pEC50 (Bile acid receptor): 7.19
Compound: C/C(=N\OCc1cncc(C(=O)O)c1)c1ccc(OCc2c(-c3c(Cl)cccc3Cl)noc2C2CC2)cc1Cl

pEC50 (Bile acid receptor): 7.26
Compound: C/C(=N\OCc1cncc(C(=O)O)c1)c1ccc(OCc2c(-c3ccccc3OC(F)(F)F)noc2C2CC2)cc1Cl

pEC50 (Bile acid receptor): 6.97
Compound: C/C(=N\OCc1cccc(C(=O)O)c1)c1ccc(OCc2c(-c3ccccc3OC(F)(F)F)noc2C2CC2)cc1Cl

pEC50 (Bile acid receptor): 6.80
Compound: C/C(=N\OCc1cc(C)cc(C(=O)O)c1)c1ccc(OCc2c(-c3ccccc3OC(F)(F)F)noc2C2CC2)cc1Cl

pEC50 (Bile acid receptor): 6.87
Compound: C/C(=N\OCc1ccc(C(=O)O)cc1)c1ccc(OCc2c(-c3c(Cl)cccc3Cl)noc2C2CC2)cc1Cl

pEC50 (Bile acid receptor): 7.32
Compound: C/C(=N\OCc1cccc(C(=O)O)c1)c1ccc(OCc2c(-c3c(Cl)cccc3Cl)noc2C2CC2)cc1Cl
